The values that follow come from ChEMBL document CHEMBL1932946, “Design, synthesis and anticonvulsant evaluation of novel N-(4-substituted phenyl)-2-[4-(substituted) benzylidene]-hydrazinecarbothio amides” (Eur J Med Chem, 2012).

The first series concerns Mus musculus. As to the kind of experiment: Neurotoxicity in albino CF-1 mouse assessed as minimum motor impairment at 300 mg/kg, ip after 4 hrs by rotarod test. In kind it is toxicity, organism-based. Set-up: dose 300 mg/kg, route intraperitoneal. The note with it: in vivo. The gist of the method:
(§1)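 Minimal motor impairment assessed in male CF-1 albino mice (18–25 g) at 0.5 and 4 h after i.p. doses of 30, 100 and 300 mg/kg, given in 0.5% methyl cellulose. Minimum dose toxic in half or more of mice recorded.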
(Falling from the rotarod earlier than controls is read as motor impairment.)
For `S=C(N/N=C/c1ccc(Oc2ccccc2)cc1)Nc1ccc(Cl)cc1`, the Activity entry is recorded as “Non-toxic”.

Consider `S=C(N/N=C/c1ccc(Oc2ccc3c(c2)OCO3)cc1)Nc1ccccc1`, for which the Activity result was “Non-toxic”.

For the molecule `S=C(N/N=C/c1ccc(Oc2ccc(Cl)cc2)cc1)Nc1ccc(Cl)cc1`, the Activity result is recorded as “Non-toxic”.

As for `Cc1ccc(Oc2ccc(/C=N/NC(=S)Nc3ccc(Cl)cc3)cc2)cc1`, the Activity result was “Non-toxic”.

As to `S=C(N/N=C/c1ccc(Oc2ccc3ccccc3c2)cc1)Nc1ccccc1`, the Activity result is “Non-toxic”.

With `S=C(N/N=C/c1ccc(Oc2ccc(Cl)cc2)cc1)Nc1ccccc1`, the Activity result was “Non-toxic”.

For `S=C(N/N=C/c1ccc(Oc2ccc3c(c2)OCO3)cc1)Nc1ccc(Cl)cc1`, the Activity result is “Non-toxic”.

As to `S=C(N/N=C/c1ccc(Oc2ccc3ccccc3c2)cc1)Nc1ccc(Br)cc1`, the Activity result is “Non-toxic”.

As for `Cc1ccc(Oc2ccc(/C=N/NC(=S)Nc3ccccc3)cc2)cc1`, the Activity result is on record as “Non-toxic”.

`S=C(N/N=C/c1ccc(Oc2ccccc2)cc1)Nc1ccccc1`: the Activity entry is recorded as “Non-toxic”.

`O=[N+]([O-])c1ccc(Oc2ccc(/C=N/NC(=S)Nc3ccc(Br)cc3)cc2)cc1`: the Activity result is “Non-toxic”.

In the case of `S=C(N/N=C/c1ccc(Oc2ccc3c(c2)OCO3)cc1)Nc1ccc(Br)cc1`, the Activity entry is listed as “Non-toxic”.

In the case of `S=C(N/N=C/c1ccc(Oc2ccc(Br)cc2)cc1)Nc1ccc(Cl)cc1`, the Activity entry is given as “Non-toxic”.

For `S=C(N/N=C/c1ccc(Oc2ccc(Cl)cc2)cc1)Nc1ccc(Br)cc1`, the Activity result is “Non-toxic”.

Regarding `Fc1ccc(NC(=S)N/N=C/c2ccc(Oc3ccc4c(c3)OCO4)cc2)cc1`, the Activity result is given as “Non-toxic”.

Tested on in another series: not listed separately
The series is described as follows: Octanol-phosphate buffer partition coefficient, log P of the compound at 5 mg after 24 hrs by UV spectroscopic analysis. The format is physicochemical.
Settings: not given
The gist of the method:
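5 mg compound added to 10 mL octanol plus 10 mL phosphate buffer in a stoppered tube. Mixture shaken mechanically 24 h at room temperature, then left 6 h in a separating funnel to equilibrate.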
What is called logP is a log measure of how a compound divides between an organic and an aqueous phase. Take `S=C(N/N=C/c1ccc(Oc2ccccc2)cc1)Nc1ccc(Cl)cc1`: the logP at 24 h came out at 5.64.

Take `S=C(N/N=C/c1ccc(Oc2ccc3c(c2)OCO3)cc1)Nc1ccccc1`: the logP at 24 h was found to be 4.8.

`S=C(N/N=C/c1ccc(Oc2ccc(Cl)cc2)cc1)Nc1ccc(Cl)cc1` returned a logP at 24 h of 6.2.

`Cc1ccc(Oc2ccc(/C=N/NC(=S)Nc3ccc(Cl)cc3)cc2)cc1` came in with a logP at 24 h of 5.97.

Regarding `S=C(N/N=C/c1ccc(Oc2ccc3ccccc3c2)cc1)Nc1ccccc1`, the logP at 24 h was 6.07.

As for `S=C(N/N=C/c1ccc(Oc2ccc(Cl)cc2)cc1)Nc1ccccc1`, the logP at 24 h stood at 5.52.

`S=C(N/N=C/c1ccc(Oc2ccc3c(c2)OCO3)cc1)Nc1ccc(Cl)cc1` gave a logP at 24 h of 5.54.

`S=C(N/N=C/c1ccc(Oc2ccc3ccccc3c2)cc1)Nc1ccc(Br)cc1` gave a logP at 24 h of 6.93.

As to `Cc1ccc(Oc2ccc(/C=N/NC(=S)Nc3ccccc3)cc2)cc1`, the logP at 24 h is 5.39.

Take `S=C(N/N=C/c1ccc(Oc2ccccc2)cc1)Nc1ccccc1`: the logP at 24 h was 4.9.

As to `O=[N+]([O-])c1ccc(Oc2ccc(/C=N/NC(=S)Nc3ccc(Br)cc3)cc2)cc1`, the logP at 24 h was 5.68.

Molecule `S=C(N/N=C/c1ccc(Oc2ccc3c(c2)OCO3)cc1)Nc1ccc(Br)cc1` gave a logP at 24 h of 5.52.

`S=C(N/N=C/c1ccc(Oc2ccc(Br)cc2)cc1)Nc1ccc(Cl)cc1` displayed a logP at 24 h of 6.37.

Molecule `S=C(N/N=C/c1ccc(Oc2ccc(Cl)cc2)cc1)Nc1ccc(Br)cc1` had a logP at 24 h of 6.24.

For the molecule `Fc1ccc(NC(=S)N/N=C/c2ccc(Oc3ccc4c(c3)OCO4)cc2)cc1`, the logP at 24 h was 4.99.

For the next series, the system named is Mus musculus. The series is described as follows: Neurotoxicity in albino CF-1 mouse assessed as minimum motor impairment at 300 mg/kg, ip after 0.5 hrs by rotarod test. The format is toxicity, organism-based. Set-up: dose 300 mg/kg, route intraperitoneal. The note with it: in vivo. The gist of the method:
as §1
On to `S=C(N/N=C/c1ccc(Oc2ccccc2)cc1)Nc1ccc(Cl)cc1`, for which the Activity entry is listed as “Non-toxic”.

As for `S=C(N/N=C/c1ccc(Oc2ccc3c(c2)OCO3)cc1)Nc1ccccc1`, the Activity entry is reported as “Non-toxic”.

As for `S=C(N/N=C/c1ccc(Oc2ccc(Cl)cc2)cc1)Nc1ccc(Cl)cc1`, the Activity result is recorded as “Non-toxic”.

For the molecule `Cc1ccc(Oc2ccc(/C=N/NC(=S)Nc3ccc(Cl)cc3)cc2)cc1`, the Activity result is “Non-toxic”.

For `S=C(N/N=C/c1ccc(Oc2ccc3ccccc3c2)cc1)Nc1ccccc1`, the Activity entry was “Non-toxic”.

As to `S=C(N/N=C/c1ccc(Oc2ccc(Cl)cc2)cc1)Nc1ccccc1`, the Activity result is on record as “Non-toxic”.

As to `S=C(N/N=C/c1ccc(Oc2ccc3c(c2)OCO3)cc1)Nc1ccc(Cl)cc1`, the Activity entry was “Non-toxic”.

Take `S=C(N/N=C/c1ccc(Oc2ccc3ccccc3c2)cc1)Nc1ccc(Br)cc1`: the Activity entry is “Non-toxic”.

Take `Cc1ccc(Oc2ccc(/C=N/NC(=S)Nc3ccccc3)cc2)cc1`: the Activity entry is reported as “Non-toxic”.

Regarding `S=C(N/N=C/c1ccc(Oc2ccccc2)cc1)Nc1ccccc1`, the Activity result is on record as “Non-toxic”.

Regarding `O=[N+]([O-])c1ccc(Oc2ccc(/C=N/NC(=S)Nc3ccc(Br)cc3)cc2)cc1`, the Activity result is “Non-toxic”.

`S=C(N/N=C/c1ccc(Oc2ccc3c(c2)OCO3)cc1)Nc1ccc(Br)cc1`: the Activity entry is “Non-toxic”.

For the molecule `S=C(N/N=C/c1ccc(Oc2ccc(Br)cc2)cc1)Nc1ccc(Cl)cc1`, the Activity entry is recorded as “Non-toxic”.

On to `S=C(N/N=C/c1ccc(Oc2ccc(Cl)cc2)cc1)Nc1ccc(Br)cc1`, for which the Activity result is given as “Non-toxic”.

As for `Fc1ccc(NC(=S)N/N=C/c2ccc(Oc3ccc4c(c3)OCO4)cc2)cc1`, the Activity entry is on record as “Non-toxic”.
